Source: ChEMBL document CHEMBL1131213, “Novel euglycemic and hypolipidemic agents. 1” (J Med Chem, 1998)

What was measured:
Rattus norvegicus [1] = assay: Tissue level at 10 mg/kg/po in wistar rats in liver; assay type: ADME, organism-based; conditions: in vivo
Method in brief: (§1)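 Wistar rats, two per drug, given 10 mg/kg orally and sacrificed at plasma tmax. Blood/plasma drawn just before sacrifice. Tissues perfused with phosphate buffer pH 5.8 and homogenized 1:4 in buffer. Drug measured by HPLC and reported as µg/g wet tissue. Ratios are tissue over plasma.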

Rattus norvegicus [2] = assay: Tissue level at 10 mg/kg/po in wistar rats in brown fat; assay type: ADME, organism-based; conditions: in vivo; method in brief: as §1
[3] = Ratio between level in subcutaneous fat to that of the level in plasma; assay type: ADME; method in brief: as §1
Rattus norvegicus [4] = assay: Tissue level at 10 mg/kg/po in wistar rats in blood; assay type: ADME, organism-based; conditions: in vivo; method in brief: as §1
[5] = Ratio between level in blood to that of the level in plasma; assay type: ADME; method in brief: as §1
Rattus norvegicus [6] = assay: Tissue level at 10 mg/kg/po in wistar rats in skeletal muscle; assay type: ADME, organism-based; conditions: in vivo; method in brief: as §1
Rattus norvegicus [7] = assay: Tissue level at 10 mg/kg/po in wistar rats in heart; assay type: ADME, organism-based; conditions: in vivo; method in brief: as §1
[8] = Ratio between level in skeletal muscle to that of the level in plasma; assay type: ADME; method in brief: as §1
[9] = Pharmacokinetic Parameter (Cmax) was evaluated at 10 mg/kg (p.o.) in Wistar rats; assay type: ADME, organism-based; parameters: dose 10 mg/kg, route oral; conditions: rat, in vivo, po
Method in brief: (§2)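 Wistar rats (175-200 g), fasted 12 h, water free, fed 3 h post-dose. Single 10 mg/kg oral dose as 0.5% CMC suspension. Orbital sinus blood taken at 0, 0.5, 1, 2, 3, 5, 8, 12 and 24 h. Plasma assayed by reverse-phase C18 HPLC with fluorescence detection. Noncompartmental analysis gave AUC0-∞, Kel, t1/2, Cmax and tmax.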

Rattus norvegicus [10] = assay: Tissue level at 10 mg/kg/po in wistar rats in subcutaneous fat; assay type: ADME, organism-based; conditions: in vivo; method in brief: as §1
Mus musculus [11] = assay: Percent reduction in blood glucose is evaluated in db/db mice for euglycemic and hypolipidemic activities at a dose of 10 mg/kg
[12] = Ratio between level in heart to that of the level in plasma; assay type: ADME; method in brief: as §1
[13] = Pharmacokinetic Parameter [Kel(1/h)] was evaluated at 10 mg/kg (p.o.) in Wistar rats; assay type: ADME, organism-based; parameters: dose 10 mg/kg, route oral; conditions: rat, in vivo, po; method in brief: as §2
[14] = Ratio between level in liver to that of the level in plasma; assay type: ADME, tissue-based; method in brief: as §1
[15] = Pharmacokinetic Parameter (half-life) was evaluated at 10 mg/kg (p.o.) in Wistar rats; assay type: ADME, organism-based; parameters: dose 10 mg/kg, route oral; conditions: rat, in vivo, po; method in brief: as §2
Rattus norvegicus [16] = assay: Tissue level at 10 mg/kg/po in wistar rats in plasma; assay type: ADME, organism-based; conditions: in vivo; method in brief: as §1
[17] = Pharmacokinetic Parameter [Area under curve (AUC)] was evaluated at 10 mg/kg (p.o.) in Wistar rats; assay type: ADME, organism-based; parameters: dose 10 mg/kg, route oral; conditions: rat, in vivo, po; method in brief: as §2
[18] = Ratio between level in brown fat to that of the level in plasma; assay type: ADME; method in brief: as §1
[19] = Pharmacokinetic Parameter [tmax(h)] was evaluated at 10 mg/kg (p.o.) in Wistar rats; assay type: ADME, organism-based; parameters: dose 10 mg/kg, route oral; conditions: rat, in vivo, po; method in brief: as §2
Mus musculus [20] = assay: Percent reduction in triglyceride (TG) after 9 days of dosing in db/db is evaluated in mice for euglycemic and hypolipidemic activities
Mus musculus [21] = assay: Percent reduction in triglyceride (TG) after 9 days of dosing in db/db is evaluated in mice for euglycemic and hypolipidemic activities at a dose of 10 mg/kg
Mus musculus [22] = assay: Percent reduction in triglyceride (TG) after 9 days of dosing in db/db is evaluated in mice for euglycemic and hypolipidemic activities at a dose of 100 mg/kg
Mus musculus [23] = assay: Percent reduction in blood glucose is evaluated in db/db mice for euglycemic and hypolipidemic activities at a dose of 200 mg/kg
Mus musculus [24] = assay: Percent reduction in triglyceride (TG) after 9 days of dosing in db/db is evaluated in mice for euglycemic and hypolipidemic activities at a dose of 200 mg/kg
Mus musculus [25] = assay: Percent reduction in blood glucose is evaluated in db/db mice for euglycemic and hypolipidemic activities at a dose of 100 mg/kg
[26] = Pharmacokinetic parameter [Kel(1/h)] was evaluated at 10 mg/kg (p.o.) in Wistar rats; assay type: ADME, organism-based; parameters: dose 10 mg/kg, route oral; conditions: rat, in vivo, po; method in brief: as §2
[27] = Pharmacokinetic parameter (Cmax) was evaluated at 10 mg/kg (p.o.) in Wistar rats; assay type: ADME, organism-based; parameters: dose 10 mg/kg, route oral; conditions: rat, in vivo, po; method in brief: as §2
[28] = Pharmacokinetic parameter [area under curve (AUC)] was evaluated at 10 mg/kg (p.o.) in Wistar rats; assay type: ADME, organism-based; parameters: dose 10 mg/kg, route oral; conditions: rat, in vivo, po; method in brief: as §2
[29] = Pharmacokinetic parameter (tmax(h)) was evaluated at 10 mg/kg (p.o.) in Wistar rats; assay type: ADME, organism-based; parameters: dose 10 mg/kg, route oral; conditions: rat, in vivo, po; method in brief: as §2
[30] = Pharmacokinetic parameter (half-life) was evaluated at 10 mg/kg (p.o.) in Wistar rats; assay type: ADME, organism-based; parameters: dose 10 mg/kg, route oral; conditions: rat, in vivo, po; method in brief: as §2

## CN(CCOc1ccc(CC2SC(=O)NC2=O)cc1)c1ccccn1.O=C(O)/C=C\C(=O)O (stereo unspecified) [ROSIGLITAZONE MALEATE]
Rattus norvegicus [1]
  Concentration: 10.9 µg/g
Rattus norvegicus [2]
  Concentration: 2.1 µg/g
[3]
  Kp: 0.53
Rattus norvegicus [4]
  Concentration: 13800 ng/mL
[5]
  blood plasma ratio: 0.51
Rattus norvegicus [6]
  Concentration: 0.87 µg/g
Rattus norvegicus [7]
  Concentration: 1.63 µg/g
[8]
  Kp: 0.03
[9]
  Cmax: 29400 ng/mL
Rattus norvegicus [10]
  Concentration: 14.32 µg/g
Mus musculus [11]
  Reduction: 55%
[12]
  Kp: 0.06
[13]
  k el: 0.0002 s⁻¹
[14]
  Kp: 0.4
[15]
  half-life: 1.02 h
Rattus norvegicus [16]
  Concentration: 27200 ng/mL
[17]
  AUC: 59200 ng·h/mL
[18]
  Kp: 0.08
[19]
  Tmax: 0.5 h
Mus musculus [20]
  Reduction: 37%

## CN(CCOc1ccc(CC2SC(=O)NC2=O)cc1)c1ccccn1 (stereo unspecified) [ROSIGLITAZONE]
Mus musculus [21]
  Reduction: 46%
Mus musculus [22]
  Reduction: 46%
Mus musculus [11]
  Reduction: 100%
Mus musculus [23]
  Reduction: 67%
Mus musculus [24]
  Reduction: 55%
Mus musculus [25]
  Reduction: 71%

## O=C1NC(=O)C(Cc2ccc(OCCn3ccc4cccnc43)cc2)S1 (stereo unspecified)
Mus musculus [23]
  Reduction: 33%
Mus musculus [24]
  Reduction: 74%

## O=C1NC(=O)/C(=C/c2ccc(OCCn3c(C(=O)O)cc4ccccc43)cc2)S1
Mus musculus [23]
  Reduction: 12%
Mus musculus [24]
  Reduction: 0%

## Cc1cc2ccccc2n1CCOc1ccc(/C=C2\SC(=O)NC2=O)cc1
Mus musculus [23]
  Reduction: 16%
Mus musculus [24]
  Reduction: 41%

## O=C1NC(=O)/C(=C/c2ccc(OCCn3ccnc3)cc2)S1
Mus musculus [23]
  Reduction: 13%
Mus musculus [24]
  Reduction: 72%

## O=C1NC(=O)C(Cc2ccc(OCCn3ccc4ccccc43)cc2)S1 (stereo unspecified)
Rattus norvegicus [1]
  Concentration: 10.01 µg/g
Rattus norvegicus [2]
  Concentration: 1.23 µg/g
[3]
  Kp: 0.13
Rattus norvegicus [4]
  Concentration: 7240 ng/mL
[5]
  blood plasma ratio: 0.62
Rattus norvegicus [6]
  Concentration: 0.85 µg/g
Rattus norvegicus [7]
  Concentration: 2.45 µg/g
[26]
  k el: 6.94e-05 s⁻¹
[8]
  Kp: 0.07
Mus musculus [22]
  Reduction: 77%
Rattus norvegicus [10]
  Concentration: 1.5 µg/g
[27]
  Cmax: 14500 ng/mL
[12]
  Kp: 0.21
[28]
  AUC: 129000 ng·h/mL
[14]
  Kp: 0.85
Rattus norvegicus [16]
  Concentration: 11800 ng/mL
[29]
  Tmax: 3.67 h
[18]
  Kp: 0.1
[30]
  half-life: 3.28 h
Mus musculus [25]
  Reduction: 74%

## O=C1NC(=O)C(Cc2ccc(OCCN3CCc4ccccc43)cc2)S1 (stereo unspecified)
Mus musculus [23]
  Reduction: 33%
Mus musculus [24]
  Reduction: 79%

## O=C1NC(=O)/C(=C/c2ccc(OCCn3cnc4ccccc43)cc2)S1
Mus musculus [23]
  Reduction: 33%
Mus musculus [24]
  Reduction: 76%

## O=C1NC(=O)/C(=C/c2ccc(OCCN3CCc4ccccc43)cc2)S1
Mus musculus [23]
  Reduction: 61%
Mus musculus [24]
  Reduction: 83%

## O=C1NC(=O)/C(=C/c2ccc(OCCn3ccc4cccnc43)cc2)S1
Mus musculus [23]
  Reduction: 36%
Mus musculus [24]
  Reduction: 79%

## CN(CCOc1ccc(/C=C2\SC(=O)NC2=O)cc1)c1ccccn1
Mus musculus [21]
  Reduction: 32%
Mus musculus [22]
  Reduction: 32%
Mus musculus [11]
  Reduction: 56%
Mus musculus [25]
  Reduction: 56%

## O=C1NC(=O)/C(=C/c2ccc(OCCn3ccc4ccccc43)cc2)S1
Mus musculus [23]
  Reduction: 33%
Mus musculus [20]
  Reduction: 37%

## O=C1NC(=O)C(Cc2ccc(OCCn3c4ccccc4c4ccccc43)cc2)S1 (stereo unspecified)
Mus musculus [22]
  Reduction: 21%
Mus musculus [25]
  Reduction: 0%

## CCOC(=O)c1cc2ccccc2n1CCOc1ccc(/C=C2\SC(=O)NC2=O)cc1
Mus musculus [23]
  Reduction: 0%
Mus musculus [24]
  Reduction: 13%

## O=C1NC(=O)/C(=C/c2ccc(OCCn3ccc4cc(Cl)ccc43)cc2)S1
Mus musculus [23]
  Reduction: 39%
Mus musculus [24]
  Reduction: 11%

## COC(=O)C(N)Cc1cn(CCOc2ccc(/C=C3\SC(=O)NC3=O)cc2)c2ccccc12 (stereo unspecified)
Mus musculus [22]
  Reduction: 64%
Mus musculus [25]
  Reduction: 27%

## O=C1NC(=O)/C(=C\c2ccc(OCCn3c4ccccc4c4ccccc43)cc2)S1
Mus musculus [22]
  Reduction: 44%
Mus musculus [25]
  Reduction: 0%

## Cc1c(C)n(CCOc2ccc(/C=C3\SC(=O)NC3=O)cc2)c2ccccc12
Mus musculus [23]
  Reduction: 40%
Mus musculus [24]
  Reduction: 2%

## Cc1c(C)c2c(c(C)c1O)CCC(C)(COc1ccc(CC3SC(=O)NC3=O)cc1)O2 (stereo unspecified) [TROGLITAZONE]
Mus musculus [11]
  Reduction: 41%
